In PubChem BioAssay AID2170 (The Scripps Research Institute Molecular Screening Center, 2009):
Among all 2,400 compounds or so, about 660 (28%) were called active. Only a sample is shown. Values without a mark were called inactive.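 The calls were made as follows: active = mean inhibition over replicate wells above the hit cutoff set for the earlier primary screen (cut at about 29% in these data); inactive = the rest.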

test system: M18 aspartyl aminopeptidase (Plasmodium falciparum 3D7); assay: inhibition of P. falciparum M18 aminopeptidase – biochemical, QFRET, recombinant enzyme, triplicate, confirmation (AID 2170); settings: recombinant PfM18AAP, H-Glu-NHMec fluorogenic cleavage; at 7.35 µM; active compounds read high;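 also: 0% = median of test compound wells and 100% = 2 mM ZnCl2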
Procedure, shortened: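 system = purified recombinant M18 aspartyl aminopeptidase (PFM18AAP) from Plasmodium falciparum | reagent = H-Glu-NHMec fluorogenic substrate | dosing = one concentration, 7.35 µM final | incubation = Enzyme–compound pre-incubation 30 min, substrate reaction 90 min, both 25 °C | technique = fluorescence 340/450 nm at 0 and 90 min | controls = ZnCl2 inhibitor control | replication = triplicate wells per compound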

SMILES | inhibition
N#CCC(=O)N/N=C/c1ccc(SCC(=O)Nc2ccccc2)o1 | -37.9%
Cc1cc(-c2ccc(/C=N/n3cnnc3)o2)c([N+](=O)[O-])cc1C | 0.8%
CCOc1ccc(-n2c(O)c(/C=N/Nc3nnc(C)c(=O)[nH]3)c3ccccc3c2=O)cc1 | 12.4%
O=C1CCCCN1CCCC(=O)N1CCCC(Nc2ccc(F)cc2)C1 (stereo not drawn) | -33.7%
O=C(CSc1ncn[nH]1)Nc1nsc(-c2ccccc2)n1 | 14.9%
O=C(Nn1cnnc1)c1cc(Cl)ccc1Cl | 55.1% (active)
CCn1c(CNS(=O)(=O)c2ccc(Cl)cc2)n[nH]c1=S | -0.52%
O=C(CSc1ncn[nH]1)Nc1ccnc2ccccc12 | 8.46%
CCN(CC)S(=O)(=O)c1cc([N+](=O)[O-])ccc1NNC(=O)Nc1ccccc1 | 25.9%
O=C(N/N=C/c1ccc(O)c(O)c1)C1c2ccccc2Oc2ccccc21 | 37.3% (active)
Oc1cccc(/C=N/Nc2ccc(Cl)nn2)c1O | 20.8%
COc1ccc(/C=N/Nc2nc3ccccc3o2)cc1OC | -38.4%
O=C(Cn1c[n+](CC(=O)c2ccc([N+](=O)[O-])cc2)cn1)c1ccc([N+](=O)[O-])cc1 | 14%
O=C(Nc1ccccc1Cl)Nn1cnnc1 | 65.9% (active)
O=S(=O)(c1ccc(NC(=S)NN=C(C2CC2)C2CC2)cc1)N1CCOCC1 | 14.8%
CC(=O)N(c1ccc2oc(=O)sc2c1)S(=O)(=O)c1ccc(C)cc1 | -21.7%
CCN(CC)c1ccc(NC(=O)CCc2nnc3ccc(N4CCCCC4)nn23)c(C)c1 | -12.9%
CC(C)c1ccc(NC(=S)NNc2ccc(Cl)c(C(=O)O)c2)cc1 | -43.7%
O=C(O)CCn1c(O)c(C=C2N=c3ccccc3=N2)sc1=S | -42.5%
Cc1cc(C)nc(NNC2=CC(=O)CC(C)(C)C2)n1 | 44.3% (active)
CCOc1ccc(C2C3=C(CCCC3=O)N(CC(=O)O)C3=C2C(=O)CCC3)cc1 | -43.7%
CCCc1nc2ccccc2c(=O)n1/N=C/c1ccc(O)c(O)c1 | 28.4% (active)
ClC1(Cl)CC1CSc1ncn[nH]1 (stereo not drawn) | 11.5%
COc1cc(/C=N/NC(=S)Nc2cccnc2)cc(OC)c1O | 35.5% (active)

SMILES | inhibition
CC(/C=C/C1(O)C(C)CC(=O)CC1(C)C)OC1OC(CO)C(O)C(O)C1O (stereo not drawn) | 11.3%
CCOCCCNC(=O)c1ccc(CS(=O)(=O)c2cccc(C(F)(F)F)c2)o1 | -29.5%
c1ccc2c(c1)OCC(c1nn3cnnc3s1)O2 (stereo not drawn) | -28.2%
O=C(CN1CCN(c2ccc(O)cc2)CC1)Nc1ccc(-c2ccccc2)cc1 | -14.9%
ONC(=Nc1ccccc1)c1ccccc1Cl | -2.39%
O=C(COc1ccc([N+](=O)[O-])cc1Cl)Nn1cnnc1 | 36.8% (active)
CC1CCN(C(=O)c2ccc3c(c2)NC(=O)CN3)CC1 | -7.91%
Cc1c(CC(=O)N2CCN(C(=O)C3COc4ccccc4O3)CC2)c(=O)oc2c(O)c(O)ccc12 (stereo not drawn) | 32.3% (active)
COc1cccc2cc(-c3cc(=O)oc4cc(C)c(O)cc34)oc12 | -27.8%
O=c1nc(N/N=C/c2ccco2)cn[nH]1 | 18.9%
CCOc1cccc(/C=N/NC(=S)NCCN2CCOCC2)c1O | 16.9%
O=[N+]([O-])c1ccc(N2CCN(c3ccc(O)cc3)CC2)c(Cl)c1 | -3.08%
Cc1ccc(Cl)cc1-c1ccc(/C=N/n2cnnc2)o1 | -18.6%
c1ccc(-c2ccc3c(c2)NC(C2Nc4cc(-c5ccccc5)ccc4O2)O3)cc1 (stereo not drawn) | -52.4%
NC(=O)c1c(Nc2nc3c(F)cccc3s2)sc2c1CCCC2 | -18.3%
S=c1[nH]c(-c2cccs2)cn1-c1ccccc1 | 39.1% (active)
CC1(C)CC(=O)C/C(=N\NC(=O)c2cccs2)C1 | 3.68%
Cc1ccc(-c2ccc(/C=C(\C#N)C(N)=S)o2)c([N+](=O)[O-])c1 | -32.7%
OCCN1CCN(C(=S)c2ccc(-c3ccccc3)cc2)CC1 | 14.5%
Cc1nccn1CC(=O)N/N=C/c1ccc(O)c(O)c1 | 58.4% (active)
CC/C(C)=N/Nc1nc2sc3c(c2c(=O)[nH]1)CC(C)(C)OC3 | 9.57%
COc1cc(S(=O)(=O)Nc2ncn[nH]2)ccc1Cl | 34.1% (active)
Oc1ccc(/C=N/Nc2ccc(C(F)(F)F)cn2)cc1O | 6.58%
CC(=O)c1ccc(NC(=O)CCc2nnc3ccc(NCc4ccco4)nn23)cc1 | -28.5%
